In ChEMBL document CHEMBL1141264, “Cucurbitane-type triterpenoids from the fruits of Momordica charantia and their cancer chemopreventive effects” (J Nat Prod, 2007) one finds inhibitory ratio (IR) against NOR 1 action, viability and level, % of control data, which are given here for 20 compounds.

The nature of data set [1]: Scavenging activity against NO generation in NOR1-induced cell culture. The data set is classed as functional. An outline of the steps: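 Cultured-cell screen for scavenging of NO released by the NO donor NOR 1. Activity expressed as inhibitory ratio (IR) against NOR 1 action, with glycyrrhizin and carboxy-PTIO as reference compounds.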
Data set [2] is described as follows: Cytotoxicity against human Raji cells assessed as cell viability at 1000 mol ratio/TPA relative to control. The data set is classed as cell-based. The following applies: read-out: Activity. An outline of the steps:
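Raji cells stimulated with TPA at 32 pmol (20 ng), taken as 100% positive control. Test compound added at mol ratio to TPA of 1000, 500, 100 or 10 (1000:1 = 32 nmol). EBV-EA induction expressed as % of positive control; Raji cell viability recorded as % at the 1000 ratio. IC50 as mol ratio to TPA inhibiting 50% of control.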

Data set [3] deals with Raji. Kind of data set: Inhibition of TPA-induced Epstein-Barr virus early antigen in Raji cells at 10 mol ratio/TPA relative to control; values are per cent of control. The note with it: human gammaherpesvirus 4.
Data set [4] deals with Raji. Kind of data set: Inhibition of TPA-induced Epstein-Barr virus early antigen in Raji cells at 500 mol ratio/TPA relative to control; values are per cent of control. The following applies: human gammaherpesvirus 4.
For data set [5], the system named is Raji. The experiment in a line: Inhibition of TPA-induced Epstein-Barr virus early antigen in Raji cells at 100 mol ratio/TPA relative to control; values are per cent of control. The note with it: human gammaherpesvirus 4.
In data set [6] the test system is Raji. Kind of data set: Inhibition of TPA-induced Epstein-Barr virus early antigen in Raji cells at 1000 mol ratio/TPA relative to control; values are per cent of control. The following applies: human gammaherpesvirus 4.

Take `CC1(C)N([O])C(c2ccc(C(=O)O)cc2)=[N+]([O-])C1(C)C`: the inhibitory ratio (IR) against NOR 1 action in data set [1] turned out to be 8.
Consider `COC1O[C@]23C=C[C@@H]4[C@@]1(CC[C@]1(C)[C@@H]([C@H](C)C/C=C/C(C)(C)O)CC[C@@]41C)[C@@H]2CC[C@H](O)C3(C)C` (some centres undefined), for which the inhibitory ratio (IR) against NOR 1 action in data set [1] was found to be 1.9. The viability at 1000 mol ratio/TPA in data set [2] amounted to 70%. In addition, the level, % of control with Raji [3] amounted to 94.5%; with Raji [4], 27.6%; with Raji [5] it was 72.5%; with Raji [6] it was 0%.
As to `CO[C@H]1C=C2[C@@H](CC[C@H](O[C@@H]3O[C@H](CO)[C@@H](O)[C@H](O)[C@H]3O)C2(C)C)[C@]2(C=O)CC[C@]3(C)[C@@H]([C@H](C)C/C=C/C(C)(C)OC)CC[C@@]3(C)[C@H]12` [CHARANTOSIDE VIII], the viability at 1000 mol ratio/TPA in data set [2] was found to be 70%. Also, the level, % of control with Raji [3] was 100%; in the data set on Raji [4], 38.5%; with Raji [5], 82.5%; in the data set with Raji [6] it was 15.3%.
The corresponding values for `CO[C@H](C=C(C)C)C[C@@H](C)[C@H]1CC[C@@]2(C)[C@@H]3C=C[C@@]45OC[C@]3(CC[C@]12C)[C@@H]4CC[C@H](O[C@@H]1O[C@H](CO)[C@@H](O)[C@@H](O)[C@H]1O)C5(C)C` [CHARANTOSIDE VI] are 70%, 100%, 35.9%, 82% and 12.7%.
As to `C=C(C)/C=C/C[C@@H](C)[C@H]1CC[C@@]2(C)[C@@H]3C=C[C@@]45OC(=O)[C@]3(CC[C@]12C)[C@@H]4CC[C@H](O[C@@H]1O[C@H](CO)[C@@H](O)[C@H](O)[C@H]1O)C5(C)C` [CHARANTOSIDE VII], the viability at 1000 mol ratio/TPA in data set [2] was 70%. For the same compound, the level, % of control in the data set with Raji [3] amounted to 100%; in the data set on Raji [4], 28.1%; with Raji [5] it was 75.1%; with Raji [6], 9.9%.
For `C=C(C)/C=C/C[C@@H](C)[C@H]1CC[C@@]2(C)[C@@H]3C=C[C@@]45OC[C@]3(CC[C@]12C)[C@@H]4CC[C@H](O[C@@H]1O[C@H](CO)[C@@H](O)[C@@H](O)[C@H]1O)C5(C)C` [CHARANTOSIDE IV], in that order: 70%, 100%, 35%, 81.1% and 12.1%.
Regarding `C[C@H](C/C=C/C(C)(C)O)[C@H]1CC[C@@]2(C)[C@@H]3C=C[C@@]45OC[C@]3(CC[C@]12C)[C@@H]4CC[C@H](O[C@@H]1O[C@H](CO)[C@@H](O)[C@@H](O)[C@H]1O)C5(C)C` [MOMORDICOSIDE F2], in data set [2], the viability at 1000 mol ratio/TPA was 70%. Besides, the level, % of control with Raji [3] was determined as 100%; with Raji [4] it was 29.7%; with Raji [5], 76.9%; in the data set with Raji [6], 9.1%.
The corresponding values for `COC(C)(C)/C=C/C[C@@H](C)[C@H]1CC[C@@]2(C)[C@@H]3C=C[C@@]45OC[C@]3(CC[C@]12C)[C@@H]4CC[C@H](O[C@@H]1O[C@H](CO)[C@@H](O)[C@H](O)[C@H]1O)C5(C)C` [MOMORDICOSIDE F1] are 70%, 100%, 31.5%, 78.1% and 11.3%.
With `C=C(C)/C=C/C[C@@H](C)[C@H]1CC[C@@]2(C)[C@@H]3[C@@H](OC)C=C4[C@@H](CC[C@H](O)C4(C)C)[C@]3(C=O)CC[C@]12C`, in data set [1], the inhibitory ratio (IR) against NOR 1 action stood at 1.6. The viability at 1000 mol ratio/TPA in data set [2] is 70%. Further, the level, % of control in the data set on Raji [3] stood at 95.3%; in the data set on Raji [4], 22.5%; in the data set on Raji [5] it was 75.4%; in the data set with Raji [6], 0%.
In the case of `CO[C@H](C=C(C)C)C[C@@H](C)[C@H]1CC[C@@]2(C)[C@@H]3[C@@H](OC)C=C4[C@@H](CC[C@H](O[C@@H]5O[C@H](CO)[C@@H](O)[C@H](O)[C@H]5O)C4(C)C)[C@]3(C)CC[C@]12C` [KARAVILOSIDE I], the viability at 1000 mol ratio/TPA in data set [2] was 70%. Besides, the level, % of control in the data set with Raji [3] came out at 100%; in the data set on Raji [4] it was 39.2%; in the data set on Raji [5], 83.7%; in the data set on Raji [6] it was 16.1%.
For `CO[C@@H](C=C(C)C)C[C@@H](C)[C@H]1CC[C@@]2(C)[C@@H]3C=C[C@@]45OC[C@]3(CC[C@]12C)[C@@H]4CC[C@H](O[C@@H]1O[C@H](CO)[C@@H](O)[C@H](O)[C@H]1O)C5(C)C` [CHARANTOSIDE V], in that order: 70%, 100%, 30.6%, 77% and 10.5%.
For `C=C(C)/C=C/C[C@@H](C)[C@H]1CC[C@@]2(C)[C@@H]3C=C[C@@]45O[C@@H](OC)[C@]3(CC[C@]12C)[C@@H]4CC[C@H](O[C@@H]1O[C@H](CO)[C@@H](O)[C@H](O)[C@H]1O)C5(C)C` [CHARANTOSIDE I], in that order: 70%, 100%, 35.4%, 81.1% and 12.6%.
As for `CC1(C)[C@@H](O[C@H]2O[C@H](C(=O)O)[C@@H](O)[C@H](O)[C@H]2O[C@@H]2O[C@H](C(=O)O)[C@@H](O)[C@H](O)[C@H]2O)CC[C@]2(C)[C@H]3C(=O)C=C4[C@@H]5C[C@@](C)(C(=O)O)CC[C@]5(C)CC[C@@]4(C)[C@]3(C)CC[C@@H]12` [GLYCYRRHIZIN], in data set [1], the inhibitory ratio (IR) against NOR 1 action is 2.2. The viability at 1000 mol ratio/TPA in data set [2] was over 80%. In addition, the level, % of control with Raji [3] is 100%; in the data set with Raji [4], 63.3%; in the data set with Raji [5] it was 83.3%; in the data set on Raji [6], 27.4%.
As to `COC1O[C@]23C=C[C@@H]4[C@@]1(CC[C@]1(C)[C@@H]([C@H](C)C/C=C/C(C)(C)OC)CC[C@@]41C)[C@@H]2CC[C@H](O[C@@H]1O[C@H](CO)[C@@H](O)[C@H](O)[C@H]1O)C3(C)C` (some centres undefined) [GOYAGLYCOSIDE C], the viability at 1000 mol ratio/TPA in data set [2] was found to be 70%. For the same compound, the level, % of control came out at 100% in the data set with Raji [3], 33.7% with Raji [4], 80% with Raji [5] and 13.5% in the data set on Raji [6].
For the compound `COC1O[C@]23C=C[C@@H]4[C@@]1(CC[C@]1(C)[C@@H]([C@H](C)C/C=C/C(C)(C)OC)CC[C@@]41C)[C@@H]2CC[C@H](O[C@@H]1O[C@H](CO)[C@@H](O)[C@@H](O)[C@H]1O)C3(C)C` (some centres undefined) [GOYAGLYCOSIDE D], the viability at 1000 mol ratio/TPA in data set [2] came out at 70%. For the same compound, the level, % of control turned out to be 100% in the data set with Raji [3], 34.2% with Raji [4], 80.3% in the data set with Raji [5] and 11.2% in the data set with Raji [6].
Turning to `CC1=C(/C=C/C(C)=C/C=C/C(C)=C/C=C/C=C(C)/C=C/C=C(C)/C=C/C2=C(C)CCCC2(C)C)C(C)(C)CCC1`, the level, % of control worked out at 100% in the data set on Raji [3], 34.2% in the data set with Raji [4], 82.1% in the data set with Raji [5] and 8.6% with Raji [6].
On to `CO[C@H]1C=C2[C@@H](CC[C@H](O)C2(C)C)[C@]2(C=O)CC[C@]3(C)[C@@H]([C@H](C)C/C=C/C(C)(C)OC)CC[C@@]3(C)[C@H]12`, for which the inhibitory ratio (IR) against NOR 1 action in data set [1] stood at 1.5. For the same compound, in data set [2], the viability at 1000 mol ratio/TPA was 70%. For the same compound, the level, % of control in the data set on Raji [3] was 97.3%; with Raji [4], 33.7%; in the data set with Raji [5], 77.5%; with Raji [6] it was 0%.
For `CO[C@@H]1O[C@]23C=C[C@@H]4[C@@]1(CC[C@]1(C)[C@@H]([C@H](C)C[C@H](C=C(C)C)OC)CC[C@@]41C)[C@@H]2CC[C@H](O[C@@H]1O[C@H](CO)[C@@H](O)[C@@H](O)[C@H]1O)C3(C)C` [CHARANTOSIDE II], the viability at 1000 mol ratio/TPA in data set [2] came out at 70%. The level, % of control in the data set with Raji [3] was 100%; with Raji [4], 35%; in the data set on Raji [5] it was 82.1%; in the data set on Raji [6], 12.3%.
The corresponding values for `C=C(C)/C=C/C[C@@H](C)[C@H]1CC[C@@]2(C)[C@@H]3C=C[C@@]45OC[C@]3(CC[C@]12C)[C@@H]4CC[C@H](O[C@@H]1O[C@H](CO)[C@@H](O)[C@H](O)[C@H]1O)C5(C)C` [CHARANTOSIDE III] are 70%, 100%, 36%, 82.1% and 12.9%.
For `COc1cc(/C=C/C(=O)CC(=O)/C=C/c2ccc(O)c(OC)c2)ccc1O` [CURCUMIN], in that order: 70%, 100%, 22.8%, 81.8% and 0%.
